# Reference: ChEMBL document CHEMBL1145965, “4-Substituted 4-hydroxycyclohexa-2,5-dien-1-ones with selective activities against colon and renal cancer cell lines” (J Med Chem, 2003)
# Key:
# [1] = system: A549; assay: Inhibitory activity against A549 lung adenocarcinoma cell line; type: functional, cell-based; conditions: Homo sapiens
# Outline: (§1)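 Cells grown in RPMI 1640 with 2 mM L-glutamine and 10% fetal calf serum, 37 °C, 5% CO2. Seeded at 5 × 10³ per well, 24 h adherence, then drug 0.1 nM–100 μM final (n = 8; DMSO stocks, dilutions in medium) for 72 h.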
# [2] = system: BT-549; assay: Concentration of compound that cause 50% cytotoxicity of BT-549 breast cancer cell line; type: functional; conditions: Homo sapiens, read-out: Log LC50 (the source's name) (converted)
# Outline: (§2)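 NCI 60-cell-line panel screen. Each line was seeded in 96-well plates at a density set by its growth characteristics and incubated drug-free for 24 h. Test agents were then added at five 10-fold dilutions, with a top concentration of 100 μM.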
# [3] = system: A498; assay: Concentration of compound that cause 50% cytotoxicity of A498 renal cancer cell line; type: functional; conditions: Homo sapiens, read-out: Log LC50 (the source's name) (converted); outline: as §2
# [4] = system: NCI-H226; assay: Concentration of compound that cause 50% cytotoxicity of NCI-H226 non small cell lung cancer cell line; type: functional; conditions: Homo sapiens, read-out: Log LC50 (the source's name) (converted); outline: as §2
# [5] = system: M14; assay: Concentration of compound that cause 50% cytotoxicity of M14 melanoma cell line; type: functional; conditions: Homo sapiens, read-out: Log LC50 (the source's name) (converted); outline: as §2
# [6] = system: IGROV-1; assay: Concentration of compound that cause 50% cytotoxicity of IGROV1 ovarian cancer cell line; type: functional; conditions: Homo sapiens, read-out: Log LC50 (the source's name) (converted); outline: as §2
# [7] = system: 786-0; assay: Concentration of compound that cause 50% cytotoxicity of 786-0 renal cancer cell line; type: functional; conditions: Homo sapiens, read-out: Log LC50 (the source's name) (converted); outline: as §2
# [8] = system: U-251; assay: Concentration of compound that cause 50% cytotoxicity of U251 CNS cancer cell line; type: functional; conditions: Homo sapiens, read-out: Log LC50 (the source's name) (converted); outline: as §2
# [9] = system: Panel NCI-60 (60 carcinoma cell lines); assay: In vitro mean growth lethal concentration in colon subpanel against 60-cell panel; type: functional; conditions: Homo sapiens, read-out: Mean LC50
# [10] = system: Malme-3M; assay: Concentration of compound that cause 50% cytotoxicity of MALME -3M melanoma cell line; type: functional; conditions: Homo sapiens, read-out: Log LC50 (the source's name) (converted); outline: as §2
# [11] = system: CCRF-CEM; assay: Concentration of compound that cause 50% cytotoxicity of CCRF-CEM leukemia cell line; type: functional; conditions: Homo sapiens, read-out: Log LC50 (the source's name) (converted); outline: as §2
# [12] = system: ACHN; assay: In vitro lethal concentration against most sensitive ACHN cell line; type: functional; conditions: Homo sapiens, read-out: LC50 (the source's name)
# [13] = system: MDA-N; assay: Concentration of compound that cause 50% cytotoxicity of MDA-N breast cancer cell line; type: functional; conditions: Homo sapiens, read-out: Log LC50 (the source's name) (converted); outline: as §2
# [14] = system: NCI-H322M; assay: Concentration of compound that cause 50% cytotoxicity of NCI-H322M non small cell lung cancer cell line; type: functional; conditions: Homo sapiens, read-out: Log LC50 (the source's name) (converted); outline: as §2
# [15] = system: HOP-62; assay: Concentration of compound that cause 50% cytotoxicity of HOP-62 non small cell lung cancer cell line; type: functional; conditions: Homo sapiens, read-out: Log LC50 (the source's name) (converted); outline: as §2
# [16] = system: LOX IMVI; assay: Concentration of compound that cause 50% cytotoxicity of LOX IMVI melanoma cell line; type: functional; conditions: Homo sapiens, read-out: Log LC50 (the source's name) (converted); outline: as §2
# [17] = system: DU-145; assay: Concentration of compound that cause 50% cytotoxicity of DU-145 prostate cancer cell line; type: functional; conditions: Homo sapiens, read-out: Log LC50 (the source's name) (converted); outline: as §2
# [18] = system: HCT-116; assay: Concentration of compound that cause 50% cytotoxicity of HCT116 colon cancer cell line; type: functional; conditions: Homo sapiens, read-out: Log LC50 (the source's name) (converted); outline: as §2
# [19] = system: SK-MEL-28; assay: Concentration of compound that cause 50% cytotoxicity of SK-MEL-28 melanoma cell line; type: functional; conditions: Homo sapiens, read-out: Log LC50 (the source's name) (converted); outline: as §2
# [20] = system: HT-29; assay: Concentration of compound that cause 50% cytotoxicity of HT-29 colon cancer cell line; type: functional; conditions: Homo sapiens, read-out: Log LC50 (the source's name) (converted); outline: as §2
# [21] = system: CAKI-1; assay: Concentration of compound that cause 50% cytotoxicity of CAKI-1 renal cancer cell line; type: functional; conditions: Homo sapiens, read-out: Log LC50 (the source's name) (converted); outline: as §2
# [22] = system: NCI/ADR-RES; assay: Concentration of compound that cause 50% cytotoxicity of NCI/ADR-RES breast cancer cell line; type: functional; conditions: Homo sapiens, read-out: LC50 (the source's name); outline: as §2
# [23] = system: SW-620; assay: In vitro lethal concentration against least sensitive colon SW-620 cell line; type: functional; conditions: Homo sapiens, read-out: LC50 (the source's name)
# [24] = system: HOP-92; assay: Concentration of compound that cause 50% cytotoxicity of HOP-92 non small cell lung cancer cell line; type: functional; conditions: Homo sapiens, read-out: Log LC50 (the source's name) (converted); outline: as §2
# [25] = system: SW-620; assay: Concentration of compound that cause 50% cytotoxicity of SW-620 colon cancer cell line; type: functional; conditions: Homo sapiens, read-out: LC50 (the source's name); outline: as §2
# [26] = system: HCT-15; assay: Concentration of compound that cause 50% cytotoxicity of HCT-15 colon cancer cell line; type: functional; conditions: Homo sapiens, read-out: Log LC50 (the source's name) (converted); outline: as §2
# [27] = system: SK-MEL-2; assay: Concentration of compound that cause 50% cytotoxicity of SK-MEL-2 melanoma cell line; type: functional; conditions: Homo sapiens, read-out: Log LC50 (the source's name) (converted); outline: as §2
# [28] = system: HL-60; assay: Concentration of compound that cause 50% cytotoxicity of HL-60(TB) leukemia cell line; type: functional; conditions: Homo sapiens, read-out: Log LC50 (the source's name) (converted); outline: as §2
# [29] = system: HCT-116; assay: Inhibitory activity against HCT116 colon cancer cell line; type: functional, cell-based; conditions: Homo sapiens; outline: as §1
# [30] = system: MCF7; assay: Concentration of compound that cause 50% cytotoxicity of MCF-7 breast cancer cell line; type: functional; conditions: Homo sapiens, read-out: Log LC50 (the source's name) (converted); outline: as §2
# [31] = system: SF-295; assay: Concentration of compound that cause 50% cytotoxicity of SF-295 CNS cancer cell line; type: functional; conditions: Homo sapiens, read-out: Log LC50 (the source's name) (converted); outline: as §2
# [32] = system: HT-29; assay: Inhibitory activity against HT-29 colon cancer cell line; type: functional, cell-based; conditions: Homo sapiens; outline: as §1
structure (smiles),measurement,setting,value
O=C1C=CC(O)(c2nc3ccccc3s2)C=C1,IC50,[1],2.35 µM
same,CC50,[2],4.79 µM
same,CC50,[3],8.51 µM
same,CC50,[4],23.4 µM
same,CC50,[5],5.25 µM
same,CC50,[6],5.37 µM
same,CC50,[7],1.05 µM
same,CC50,[8],2.57 µM
same,CC50,[9],1.76 µM
same,CC50,[10],2.34 µM
same,CC50,[11],2.57 µM
same,CC50,[12],0.69 µM
same,CC50,[13],1 µM
same,CC50,[14],23.4 µM
same,CC50,[15],12.6 µM
same,CC50,[16],3.8 µM
same,CC50,[17],3.39 µM
same,CC50,[18],0.468 µM
same,CC50,[19],2.51 µM
same,CC50,[20],0.692 µM
same,CC50,[21],1.35 µM
same,CC50,[22],> 4 µM
same,CC50,[23],> 100 µM
same,CC50,[24],3.72 µM
same,CC50,[25],> 4 µM
same,CC50,[26],2.45 µM
same,CC50,[27],7.08 µM
same,CC50,[28],0.741 µM
same,IC50,[29],0.04 µM
same,CC50,[30],4.07 µM
same,CC50,[31],4.68 µM
same,IC50,[32],0.38 µM
